Assay results from ChEMBL document CHEMBL1137649, “Mupirocin-resistant, methicillin-resistant Staphylococcus aureus strains in Canadian hospitals” (2007).
≈ marks a conversion by molar mass, not a printed value.

Columns and labels:
Assay type in all cases: functional
Staphylococcus aureus [1] = assay: Antimicrobial activity against mupirocin-susceptible methicillin-resistant Staphylococcus aureus assessed as resistant rate by broth microdilution method
Summary of the method: (§1)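 Clinical MRSA isolates (4,980) from 32 Canadian hospitals, 1995–2004, confirmed by multiplex PCR for mecA and nuc. Susceptibility done by broth microdilution following CLSI guidelines. Inducible clindamycin resistance in macrolide-resistant isolates detected by standardized disk approximation test. Isolates grouped as high-level mupirocin-resistant or mupirocin-susceptible. Resistance rates expressed as percentage of isolates per group.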

Staphylococcus aureus [2] = assay: Antimicrobial activity against mupirocin-susceptible methicillin-resistant Staphylococcus aureus by broth microdilution method; summary of the method: as §1
Staphylococcus aureus [3] = assay: Antimicrobial activity against mupirocin-resistant methicillin-resistant Staphylococcus aureus assessed as resistant rate by broth microdilution method; summary of the method: as §1
Staphylococcus aureus [4] = assay: Antimicrobial activity against mupirocin-resistant methicillin-resistant Staphylococcus aureus by broth microdilution method; summary of the method: as §1

Row | SMILES | Activity (Staphylococcus aureus [1]) [%] | MIC (Staphylococcus aureus [2]) [µg/mL] | MIC90 (Staphylococcus aureus [2]) [µg/mL] | Activity (Staphylococcus aureus [3]) [%] | MIC (Staphylococcus aureus [4]) [µg/mL] | MIC90 (Staphylococcus aureus [4]) [µg/mL]
1 | O=C(O)c1cn(C2CC2)c2cc(N3CCNCC3)c(F)cc2c1=O [CIPROFLOXACIN] | 90 | ≤ 4 | > 8 | 75 | ≥ 512 | > 8
2 | CCC[C@@H]1C[C@@H](C(=O)N[C@@H]([C@H]2O[C@H](SC)[C@H](O)[C@@H](O)[C@H]2O)[C@H](C)Cl)N(C)C1 [CLINDAMYCIN] | 86 | ≤ 4 | > 8 | 85 | ≥ 512 | > 8
3 | CC[C@H]1OC(=O)[C@H](C)[C@@H](O[C@H]2C[C@@](C)(OC)[C@@H](O)[C@H](C)O2)[C@H](C)[C@@H](O[C@@H]2O[C@H](C)C[C@H](N(C)C)[C@H]2O)[C@](C)(O)C[C@@H](C)C(=O)[C@H](C)[C@@H](O)[C@]1(C)O [ERYTHROMYCIN] | 94 | ≤ 4 | > 8 | 86 | ≥ 512 | > 8
4 | CC(=O)O[C@H]1C[C@@]2(C)[C@@H](C[C@@H](O)[C@H]3[C@@]4(C)CC[C@@H](O)[C@@H](C)[C@@H]4CC[C@@]32C)/C1=C(\CCC=C(C)C)C(=O)O [FUSIDIC ACID] | 4 | ≤ 0.5 | 0.5 (≈ 0.968 µM) | 21 | ≥ 512 | > 8
5 | CC(=O)NC[C@H]1CN(c2ccc(N3CCOCC3)c(F)c2)C(=O)O1 [LINEZOLID] | 0 | ≤ 4 | 1 (≈ 2.96 µM) | 0 | ≥ 512 | 2 (≈ 5.93 µM)
6 | C/C(=C\C(=O)OCCCCCCCCC(=O)O)C[C@@H]1OC[C@H](C[C@@H]2O[C@H]2[C@@H](C)[C@H](C)O)[C@@H](O)[C@H]1O [MUPIROCIN] | 0 | ≤ 4 | 0.5 (≈ 0.999 µM) | 100 | ≥ 512 | > 512
7 | CO[C@H]1/C=C/O[C@@]2(C)Oc3c(C)c(O)c4c(O)c(c(/C=N/N5CCN(C)CC5)c(O)c4c3C2=O)NC(=O)/C(C)=C\C=C\[C@H](C)[C@H](O)[C@@H](C)[C@@H](O)[C@@H](C)[C@H](OC(C)=O)[C@@H]1C [RIFAMPIN] | 2 | ≤ 4 | < 0.5 | 4 | ≥ 512 | < 0.5
8 | CN(C)[C@@H]1C(O)=C(C(N)=O)C(=O)[C@@]2(O)C(O)=C3C(=O)c4c(O)cccc4[C@@](C)(O)[C@H]3C[C@@H]12 [TETRACYCLINE] | 23 | ≤ 4 | > 16 | 7 | ≥ 512 | < 4
9 | CN[C@H](CC(C)C)C(=O)N[C@H]1C(=O)N[C@@H](CC(N)=O)C(=O)N[C@H]2C(=O)N[C@H]3C(=O)N[C@H](C(=O)N[C@H](C(=O)O)c4cc(O)cc(O)c4-c4cc3ccc4O)[C@H](O)c3ccc(c(Cl)c3)Oc3cc2cc(c3O[C@@H]2O[C@H](CO)[C@@H](O)[C@H](O)[C@H]2O[C@H]2C[C@](C)(N)[C@H](O)[C@H](C)O2)Oc2ccc(cc2Cl)[C@H]1O [VANCOMYCIN] | 0 | ≤ 4 | 1 (≈ 0.69 µM) | 0 | ≥ 512 | 1 (≈ 0.69 µM)
